Source: ChEMBL document CHEMBL3351823, “Synthesis and biological evaluations of new analogs of 2-methoxyestradiol: inhibitors of tubulin and angiogenesis” (Eur J Med Chem, 2014)
The source made the active and inactive calls. The rule behind the calls is not given here.

Assays:
K562 = test: Anticancer activity against human K562 cells assessed as cell growth inhibition after 5 days by MTT assay; type: functional, cell-based; conditions: K562, 120 h
Procedure, shortened: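 Compounds dissolved in DMSO and serially diluted in medium. Equal volume added to cells at about 40,000 cells/ml, set by doubling time. K562 grown in RPMI with 2-mercaptoethanol, L-glutamine and 10% FCS, no antibiotics. Drug-free wells served as control. Growth read on a plate reader; IC50 taken graphically as % of control growth. Three experiments run in duplicate.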

[1] = Anticancer activity against human WM35 cells assessed as cell growth inhibition after 5 days by MTT assay; type: functional, cell-based; conditions: WM35, 120 h
[2] = Antiangiogenic activity in BAECs after 18 hrs by extracellular matrix assay; type: functional, Bos taurus; conditions: baec
Procedure, shortened: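 Extracellular matrix thawed at 4 °C, 50 µl per well, set 10 min at 37 °C. Solid wells incubated 30 min with BAECs (30,000 cells/well), then given analogs at the same concentration. IC50 from three experiments run in duplicate.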

[3] = Anticancer activity against human OVCAR3 cells assessed as cell growth inhibition after 5 days by MTT assay; type: functional, cell-based; conditions: OVCAR-3, 120 h
Tubulin = Tubulin (Sus scrofa, UniProt P02554+P02550); test: Inhibition of porcine brain tubulin polymerization after 60 mins
Procedure, shortened: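 Wells pre-chilled at 4 °C for 30 min. Mixture of Mes buffer pH 6.6 with MgCl2, GTP, tubulin (50 µl of 11 mg/ml in Mes buffer) and test compound in DMSO. Absorbance recorded at 25 °C over 60 min. Change in optical density compared with untreated controls.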

[4] = target: T1, Estrogen receptor (Homo sapiens) (UniProt P03372); test: Agonist activity at estrogen receptor (unknown origin) expressed in rat PC12 cells coexpressing ER-luc at 10 uM after 24 hrs; type: cell-based; conditions: PC-12
T1 sequence (whole entry): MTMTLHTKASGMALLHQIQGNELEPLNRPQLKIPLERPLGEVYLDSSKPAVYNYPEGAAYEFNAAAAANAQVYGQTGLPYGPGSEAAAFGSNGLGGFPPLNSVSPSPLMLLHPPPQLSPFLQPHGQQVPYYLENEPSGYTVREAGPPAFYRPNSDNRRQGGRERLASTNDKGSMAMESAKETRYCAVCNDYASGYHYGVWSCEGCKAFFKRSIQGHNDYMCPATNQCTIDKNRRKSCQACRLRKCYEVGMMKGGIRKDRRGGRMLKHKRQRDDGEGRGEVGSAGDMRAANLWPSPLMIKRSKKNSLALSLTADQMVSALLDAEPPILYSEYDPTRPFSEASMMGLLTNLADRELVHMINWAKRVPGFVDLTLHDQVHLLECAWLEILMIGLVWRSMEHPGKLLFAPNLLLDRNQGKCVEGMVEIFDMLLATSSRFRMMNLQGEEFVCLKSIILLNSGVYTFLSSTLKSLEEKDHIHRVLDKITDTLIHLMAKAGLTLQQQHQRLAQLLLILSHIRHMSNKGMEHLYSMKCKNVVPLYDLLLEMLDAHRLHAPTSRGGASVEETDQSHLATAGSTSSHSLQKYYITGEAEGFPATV
Procedure, shortened: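 PC-12 cells plated at 7 × 10⁴ cells/ml, 37 °C, 5% CO₂; co-transfected with ERE-luc and ER one day after plating (liposome complexes in serum-free DMEM, serum medium restored after 3 h). Treated next day for 24 h; 0.1% DMSO solvent control, 17-β-estradiol positive control. Luciferase read with 1 mM luciferin, normalised to Renilla; 2 independent experiments, n = 3–5.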

Row | Compound | IC50 (K562) [nM] | IC50 [1] [nM] | IC50 [2] [nM] | IC50 [3] [nM] | IC50 (Tubulin) [nM] | Activity [4]
1 | COc1cc2c(cc1O)CC[C@@H]1[C@@H]2CC[C@]2(C)C(c3ccccc3)=CC[C@@H]12 | > 10000 | > 10000 | > 10000 | > 10000 | – | –
2 | COc1cc2c(cc1O)CC[C@@H]1[C@@H]2CC[C@]2(C)[C@@H](O)CC[C@@H]12 [2-METHOXYESTRADIOL] | 800 | 2100 | 3200 | 1200 | 2200 | –
3 | COc1cc2c(cc1O)CC[C@@H]1[C@@H]2CC[C@]2(C)C(c3cccnc3)=CC[C@@H]12 | > 10000 | > 10000 | > 10000 | > 10000 | – | inactive
4 | COc1cc2c(cc1O)CC[C@@H]1[C@@H]2CC[C@]2(C)[C@@H](c3cccnc3)CC[C@@H]12 | 1100 | 1900 | 5200 | 800 | 5100 | inactive
5 | COc1cc2c(cc1O)CC[C@@H]1[C@@H]2CC[C@]2(C)C(c3cccc4cnccc34)=CC[C@@H]12 | 3100 | 5100 | 2400 | 3900 | 7200 | –
6 | COc1cc2c(cc1O)CC[C@@H]1[C@@H]2CC[C@]2(C)C(c3ccc4cnccc4c3)=CC[C@@H]12 | 400 | 1000 | 700 | 200 | 2200 | –
7 | COc1cc2c(cc1O)CC[C@@H]1[C@@H]2CC[C@]2(C)[C@@H](c3cccc4cnccc34)CC[C@@H]12 | 2100 | 4100 | 1300 | 3000 | 8100 | –
8 | COc1cc2c(cc1O)CC[C@@H]1[C@@H]2CC[C@]2(C)C(c3ccncc3)=CC[C@@H]12 | 900 | 1000 | 600 | 1200 | 4100 | –
9 | COc1cc2c(cc1O)CC[C@@H]1[C@@H]2CC[C@]2(C)[C@@H](c3ccc4cnccc4c3)CC[C@@H]12 | 700 | 900 | 600 | 500 | 2100 | –
10 | COc1cc2c(cc1O)CC[C@@H]1[C@@H]2CC[C@]2(C)[C@@H](c3cncc4c3CCCC4)CC[C@@H]12 | 500 | 900 | 1100 | 400 | 2500 | inactive
11 | COc1cc2c(cc1O)CC[C@@H]1[C@@H]2CC[C@]2(C)[C@@H](c3ccc4ccncc4c3)CC[C@@H]12 | > 10000 | > 10000 | 3300 | > 10000 | > 10000 | –
12 | COc1cc2c(cc1O)CC[C@@H]1[C@@H]2CC[C@]2(C)[C@@H](c3ccncc3)CC[C@@H]12 | 1400 | 1600 | 4200 | 1000 | 5800 | –
13 | COc1cc2c(cc1O)CC[C@@H]1[C@@H]2CC[C@]2(C)[C@@H](c3cccc4c3CCCN4)CC[C@@H]12 | 1300 | 1900 | 3300 | 1500 | 3700 | inactive
14 | COc1cc2c(cc1O)CC[C@@H]1[C@@H]2CC[C@]2(C)C(c3cncc4ccccc34)=CC[C@@H]12 | 500 | 700 | 800 | 400 | 4800 | inactive
15 | COc1cc2c(cc1O)CC[C@@H]1[C@@H]2CC[C@]2(C)C(c3cccc4ncccc34)=CC[C@@H]12 | 1100 | 2900 | 2000 | 1200 | 3100 | –
16 | COc1cc2c(cc1O)CC[C@@H]1[C@@H]2CC[C@]2(C)C(c3ccc4ccncc4c3)=CC[C@@H]12 | > 10000 | > 10000 | > 10000 | > 10000 | – | –
